The source of these data is ChEMBL document CHEMBL2384910, “Lead optimization of 5-amino-6-(2,2-dimethyl-5-oxo-4-phenylpiperazin-1-yl)-4-hydroxyhexanamides to reduce a cardiac safety issue: discovery of DS-8108b, an orally active renin inhibitor” (Bioorg Med Chem, 2013).

In one data set the test system is Rattus norvegicus. As to the kind of experiment: Cardiotoxicity in Sprague-Dawley rat electrophysiology model assessed as QRS complex abnormalities at 10 mg/kg, iv by ECG analysis. It is filed as toxicity, organism-based. More on the design: dose 10 mg/kg, route intravenous. The conditions noted are these: in vivo. The essentials: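 Male Sprague-Dawley rats anesthetized with inactin 100 mg/kg ip; surface lead II ECG recorded continuously. Compounds given as iv bolus via right jugular vein catheter after stabilization; QRS complex abnormality scored as no, moderate or severe change; n = 2 at 10 mg/kg.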

Data set [1] addresses T1, Renin (Macaca fascicularis) (UniProt Q6DLS0).
T1 sequence (whole entry): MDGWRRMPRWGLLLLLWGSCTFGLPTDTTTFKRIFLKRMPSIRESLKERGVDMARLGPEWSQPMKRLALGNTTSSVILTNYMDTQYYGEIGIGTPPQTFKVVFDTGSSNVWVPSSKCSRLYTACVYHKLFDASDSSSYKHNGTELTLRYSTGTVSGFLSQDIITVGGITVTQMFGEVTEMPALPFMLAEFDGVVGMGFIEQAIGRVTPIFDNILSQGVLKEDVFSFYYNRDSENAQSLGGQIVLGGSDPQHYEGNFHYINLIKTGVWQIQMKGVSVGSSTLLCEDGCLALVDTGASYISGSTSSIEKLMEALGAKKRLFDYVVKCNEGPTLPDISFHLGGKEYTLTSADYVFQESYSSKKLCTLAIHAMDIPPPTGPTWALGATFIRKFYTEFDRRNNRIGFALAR
As to the kind of experiment: Ratio of compound IC50 to aliskiren IC50 for renin in cynomolgus monkey plasma.

For data set [2], the target named is T2, Renin (Macaca fascicularis, UniProt Q6DLS0).
T2 sequence (Q6DLS0 whole entry): T1 sequence (whole entry)
In words: Inhibition of renin in cynomolgus monkey plasma after 1 hr by RIA. The essentials: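 Pooled mixed-gender EDTA cynomolgus monkey plasma with pH adjusting solution and Inhibitor A, compound in 1% DMSO final, incubated 1 h at 37 °C. Angiotensin I by competitive RIA; uninhibited and 4 °C controls define % inhibition; IC50 from four-parameter fit; ratio is compound IC50 over aliskiren IC50 in same plasma batch; ≥2 replicates.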

The target in data set [3] is T3, Renin (Homo sapiens, UniProt P00797).
T3 sequence (P00797 whole entry): T1 sequence (whole entry) with A68T, L214I, A235S
In words: Inhibition of human recombinant renin using Arg-Glu(EDANS)-Ile-His-Pro-Phe-His-Leu-Val-Ile-His-Thr-Lys (DABCYL)-Arg as substrate incubated for 10 mins prior to substrate addition measured after 90 mins by fluorescence assay. A digest of the protocol:
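Trypsin-activated recombinant human renin in 50 mM Tris-HCl pH 7.9, 100 mM NaCl, preincubated with compound 10 min at room temperature; FRET substrate Arg-Glu(EDANS)…Lys(DABCYL)-Arg added, 90 min at 37 °C.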

Each structure is given as a SMILES string. Residue numbers refer to the chain shown, from its start.

Regarding `CC(C)[C@H](C[C@H](O)[C@@H](N)CN1CC(=O)N(c2ccccc2Cl)CC1(C)C)C(=O)NCC(C)(C)C(N)=O.O=C(O)/C=C/C(=O)O`, the Activity result in the data set on Rattus norvegicus is “Non-toxic”. The Ratio IC50 in data set [1] came out at 1.2.

As usually defined, the IC50 is the point on the concentration scale where inhibition reaches its midpoint. For the compound `CC(C)NC(=O)[C@@H](C[C@H](O)[C@@H](N)CN1CC(=O)N(c2ccccc2Cl)CC1(C)C)C(C)C.O=C(O)/C=C/C(=O)O`, the IC50 against Renin [2] is 33 nM; at Renin [3], 2.9 nM. Further, the Activity entry in the data set with Rattus norvegicus is listed as “Toxic”. For the same compound, the Ratio IC50 in data set [1] stood at 2.7.

As to `CC(C)[C@H](C[C@H](O)[C@@H](N)CN1CC(=O)N(c2cc(F)ccc2Cl)CC1(C)C)C(=O)N[C@H]1C2CC3CC1C[C@](O)(C3)C2.O=C(O)/C=C/C(=O)O`, the IC50 on Renin [2] turned out to be 7.8 nM; on Renin [3], 1.9 nM. In the data set with Rattus norvegicus, the Activity result is recorded as “Non-toxic”. For the same compound, in data set [1], the Ratio IC50 turned out to be 0.7.

With `CC[C@H](C[C@H](O)[C@@H](N)CN1CC(=O)N(c2cc(F)ccc2Cl)CC1(C)C)C(=O)N[C@H]1C2CC3CC1C[C@](O)(C3)C2.O=C(O)/C=C/C(=O)O`, the concentration for half-maximal inhibition (IC50) at Renin [2] was found to be 3.6 nM; at Renin [3], 1.4 nM. Further, the Activity entry with Rattus norvegicus is listed as “Non-toxic”. The Ratio IC50 in data set [1] stood at 0.7.

`Cc1cccc(NC(=O)[C@@H](C[C@H](O)[C@@H](N)CN2CC(=O)N(c3ccccc3Cl)CC2(C)C)C(C)C)n1.O=C(O)/C=C/C(=O)O`: the IC50 against Renin [2] was 47 nM; on Renin [3], 5.6 nM. In addition, in the data set with Rattus norvegicus, the Activity entry is reported as “Toxic”. For the same compound, the Ratio IC50 in data set [1] was found to be 7.3.

`CC[C@H](C[C@H](O)[C@@H](N)CN1CC(=O)N(c2ccccc2Cl)CC1(C)C)C(=O)NCC1(CO)CCCCC1.O=C(O)/C=C/C(=O)O`: the values for the half-maximal inhibitory concentration (IC50) at Renin [2] and on Renin [3] were 3.4 nM and 1.1 nM, respectively. In addition, the Activity result in the data set on Rattus norvegicus was “Toxic”. Besides, in data set [1], the Ratio IC50 was 0.6.

Consider `CC(C)[C@H](C[C@H](O)[C@@H](N)CN1CC(=O)N(c2ccccc2Cl)CC1(C)C)C(=O)Nc1ncc(F)cc1F.O=C(O)/C=C/C(=O)O`, for which the figures for the 50% inhibitory concentration (IC50) against Renin [2] and on Renin [3] were 3.3 nM and 1.7 nM, respectively. In the data set with Rattus norvegicus, the Activity entry is listed as “Toxic”. Moreover, the Ratio IC50 in data set [1] was found to be 0.7.

Take `CC(C)[C@H](C[C@H](O)[C@@H](N)CN1CC(=O)N(c2ccccc2Cl)CC1(C)C)C(=O)NCC(C)(C)CO.O=C(O)/C=C/C(=O)O`: the IC50 against Renin [2] turned out to be 9.6 nM; at Renin [3], 1.7 nM. In the data set on Rattus norvegicus, the Activity result is on record as “Toxic”. In addition, the Ratio IC50 in data set [1] amounted to 0.8.

Consider `Cc1ccc(F)cc1N1CC(C)(C)N(C[C@H](N)[C@@H](O)C[C@H](C(=O)NCC(C)(C)C(=O)O)C(C)C)CC1=O`, for which the IC50 at Renin [2] stood at 39 nM; on Renin [3], 16 nM. For the same compound, in data set [1], the Ratio IC50 is 16.

In the case of `C[C@H](C[C@H](O)[C@@H](N)CN1CC(=O)N(c2ccccc2Cl)CC1(C)C)C(=O)N[C@H]1C2CC3CC1C[C@](O)(C3)C2.O=C(O)/C=C/C(=O)O`, the figures for the IC50 against Renin [2] and at Renin [3] were 7.3 nM and 1.1 nM, respectively. Besides, the Activity result in the data set with Rattus norvegicus is “Non-toxic”. The Ratio IC50 in data set [1] is 1.6.

For `C[C@H](C[C@H](O)[C@@H](N)CN1CC(=O)N(c2ccccc2Cl)CC1(C)C)C(=O)NCC(C)(C)C`, the IC50 against Renin [2] came out at 2.1 nM; on Renin [3], 1 nM. Also, in data set [1], the Ratio IC50 was determined as 0.5.

With `CC(C)[C@H](C[C@H](O)[C@@H](N)CN1CC(=O)N(c2ccccc2Cl)CC1(C)C)C(=O)Nc1ccncc1.O=C(O)/C=C/C(=O)O`, the IC50 against Renin [2] is 15 nM; on Renin [3], 1.6 nM. In addition, the Activity result in the data set with Rattus norvegicus is listed as “Toxic”. In data set [1], the Ratio IC50 was 1.5.

`CC(C)[C@H](C[C@H](O)[C@@H](N)CN1CC(=O)N(c2ccccc2Cl)CC1(C)C)C(=O)NCC(C)(C)O.O=C(O)/C=C/C(=O)O`: the half-inhibitory concentration (IC50) against Renin [2] came to 15 nM; at Renin [3], 2.4 nM. In the data set with Rattus norvegicus, the Activity result is “Non-toxic”. In addition, the Ratio IC50 in data set [1] was 1.9.

In the case of `CC(C)CNC(=O)C(C)(C)C[C@H](O)[C@@H](N)CN1CC(=O)N(c2cc(F)ccc2Cl)CC1(C)C.O=C(O)/C=C/C(=O)O`, the values for the IC50 against Renin [2] and on Renin [3] were 738 nM and 97 nM, respectively. Also, in the data set on Rattus norvegicus, the Activity result was “Toxic”. Besides, the Ratio IC50 in data set [1] amounted to 132.

Turning to `CC[C@H](C[C@H](O)[C@@H](N)CN1CC(=O)N(c2ccccc2Cl)CC1(C)C)C(=O)Nc1ccc(F)cc1.O=C(O)/C=C/C(=O)O`, the half-inhibitory concentration (IC50) against Renin [2] was 3.4 nM; at Renin [3] it was 1.6 nM. Also, in the data set on Rattus norvegicus, the Activity entry is on record as “Toxic”. Also, in data set [1], the Ratio IC50 amounted to 0.9.

With `CC[C@H](C[C@H](O)[C@@H](N)CN1CC(=O)N(c2ccccc2Cl)CC1(C)C)C(=O)NCC1(CO)CCCC1.O=C(O)/C=C/C(=O)O`, the IC50 at Renin [2] stood at 3 nM; on Renin [3], 1.1 nM. Also, the Activity entry with Rattus norvegicus is recorded as “Toxic”. Also, the Ratio IC50 in data set [1] was 0.7.

For `CC(C)[C@H](C[C@H](O)[C@@H](N)CN1CC(=O)N(c2ccccc2Cl)CC1(C)C)C(=O)Nc1ccc(F)cc1.O=C(O)/C=C/C(=O)O`, the IC50 on Renin [2] was 7.2 nM; on Renin [3], 1.4 nM. Besides, the Activity result in the data set with Rattus norvegicus is “Toxic”. The Ratio IC50 in data set [1] is 1.2.

As for `CCCCNC(=O)[C@@H](C[C@H](O)[C@@H](N)CN1CC(=O)N(c2ccccc2Cl)CC1(C)C)C(C)C.O=C(O)/C=C/C(=O)O`, in the data set on Rattus norvegicus, the Activity result is “Toxic”. For the same compound, the Ratio IC50 in data set [1] is 0.8.

Take `CC[C@H](C[C@H](O)[C@@H](N)CN1CC(=O)N(c2ccccc2Cl)CC1(C)C)C(=O)NCC(C)(C)C.O=C(O)/C=C/C(=O)O`: the IC50 came out at 2.3 nM at Renin [2] and 0.8 nM at Renin [3]. For the same compound, the Activity entry in the data set on Rattus norvegicus is on record as “Toxic”. In data set [1], the Ratio IC50 was 0.3.

Consider `CC[C@H](C[C@H](O)[C@@H](N)CN1CC(=O)N(c2ccccc2Cl)CC1(C)C)C(=O)N[C@H]1C2CC3CC1C[C@@](O)(C3)C2.O=C(O)/C=C/C(=O)O`, for which the IC50 on Renin [2] turned out to be 1.8 nM; on Renin [3] it was 1.1 nM. Moreover, the Activity result in the data set on Rattus norvegicus is “Toxic”. Also, in data set [1], the Ratio IC50 was found to be 0.7.

`CC(C)CNC(=O)[C@@H](C[C@H](O)[C@@H](N)CN1CC(=O)N(c2ccccc2Cl)CC1(C)C)C(C)C.O=C(O)/C=C/C(=O)O`: the IC50 worked out at 4 nM against Renin [2] and 1.4 nM on Renin [3]. The Activity entry with Rattus norvegicus is listed as “Toxic”. Besides, in data set [1], the Ratio IC50 came to 0.7.

For the compound `CC(C)[C@H](C[C@H](O)[C@@H](N)CN1CC(=O)N(c2ccccc2Cl)CC1(C)C)C(=O)Nc1cccnc1`, the half-inhibitory concentration (IC50) worked out at 19 nM against Renin [2] and 2.1 nM at Renin [3]. The Ratio IC50 in data set [1] was determined as 1.9.

For the compound `CC(C)[C@H](C[C@H](O)[C@@H](N)CN1CC(=O)N(c2ccccc2Cl)CC1(C)C)C(=O)NC1CCOCC1.O=C(O)/C=C/C(=O)O`, the figures for the concentration for half-maximal inhibition (IC50) on Renin [2] and at Renin [3] were 9.8 nM and 2 nM, respectively. Further, the Activity entry with Rattus norvegicus is “Toxic”. The Ratio IC50 in data set [1] is 1.4.

In the case of `CC(C)[C@H](C[C@H](O)[C@@H](N)CN1CC(=O)N(c2ccccc2Cl)CC1(C)C)C(=O)Nc1ccccn1.O=C(O)/C=C/C(=O)O`, the results for the IC50 against Renin [2] and on Renin [3] were 3.4 nM and 1.8 nM, respectively. In addition, the Activity result in the data set on Rattus norvegicus is recorded as “Toxic”. In addition, in data set [1], the Ratio IC50 turned out to be 0.7.

As for `CC(C)[C@H](C[C@H](O)[C@@H](N)CN1CC(=O)N(c2ccccc2Cl)CC1(C)C)C(=O)Nc1ccc(F)cc1F.O=C(O)/C=C/C(=O)O`, the half-maximal inhibitory concentration (IC50) against Renin [2] was found to be 14 nM; on Renin [3], 2 nM. Further, the Activity entry in the data set with Rattus norvegicus is on record as “Toxic”. Further, the Ratio IC50 in data set [1] stood at 3.

Consider `CC(C)[C@H](C[C@H](O)[C@@H](N)CN1CC(=O)N(c2ccccc2Cl)CC1(C)C)C(=O)N[C@H]1C2CC3CC1C[C@](O)(C3)C2.O=C(O)/C=C/C(=O)O`, for which the results for the half-inhibitory concentration (IC50) at Renin [2] and at Renin [3] were 2.2 nM and 1.3 nM, respectively. In addition, the Activity result with Rattus norvegicus is on record as “Non-toxic”. The Ratio IC50 in data set [1] came to 0.9.

As for `CCCCNC(=O)[C@@H](C[C@H](O)[C@@H](N)CN1CC(=O)N(c2cc(F)ccc2Cl)CC1(C)C)C(C)C`, the Ratio IC50 in data set [1] came out at 1.2.

On to `CC[C@H](C[C@H](O)[C@@H](N)CN1CC(=O)N(c2ccccc2Cl)CC1(C)C)C(=O)Nc1cc(OC)ccn1`, for which the IC50 against Renin [2] is 33 nM; on Renin [3] it was 6.7 nM. The Ratio IC50 in data set [1] turned out to be 13.
